PG9 binder: binders of HIV-1 gp120 antibody PG9, primary screen, biochemical, TR-FRET; TR-FRET gp120-PG9 antibody binding; inhibition, % at 6.7 µM; actives 0.43% (n = 360,000); in the data active means inhibition above about 8.5%
VLA-4 inh: inhibition in human VLA-4 binding assay, primary screen, VLA-4 allosteric modulator project, MLPCN library, flow cytometry, VLA-4 expressing cells; Integrin alpha-4 (Homo sapiens), P13612; ligand binding flow cytometry; inhibition, % (about 7 µM as worked out from the volumes in the protocol); actives 0.2% (n = 330,000); AID 2557, 2010; in the data active means inhibition above about 50%
Rev-erbA mod: modulators of Rev-erb alpha DNA binding, primary screen, biochemical, FITC-DNA, fluorescence polarization, uHTS | Rev-erbα–FITC-DNA binding, 90 min | activity, % at 10 µM | actives 0.79% (n = 370,000) | AID 1259318, 2017;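 active means activity above about 14%, limit read from the data; passing the limit was not always enough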;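 further: 0% = DMSO wells with 35 nM protein and 100% = DMSO wells with 750 nM protein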
Target sequence (P20393 whole entry, looked up): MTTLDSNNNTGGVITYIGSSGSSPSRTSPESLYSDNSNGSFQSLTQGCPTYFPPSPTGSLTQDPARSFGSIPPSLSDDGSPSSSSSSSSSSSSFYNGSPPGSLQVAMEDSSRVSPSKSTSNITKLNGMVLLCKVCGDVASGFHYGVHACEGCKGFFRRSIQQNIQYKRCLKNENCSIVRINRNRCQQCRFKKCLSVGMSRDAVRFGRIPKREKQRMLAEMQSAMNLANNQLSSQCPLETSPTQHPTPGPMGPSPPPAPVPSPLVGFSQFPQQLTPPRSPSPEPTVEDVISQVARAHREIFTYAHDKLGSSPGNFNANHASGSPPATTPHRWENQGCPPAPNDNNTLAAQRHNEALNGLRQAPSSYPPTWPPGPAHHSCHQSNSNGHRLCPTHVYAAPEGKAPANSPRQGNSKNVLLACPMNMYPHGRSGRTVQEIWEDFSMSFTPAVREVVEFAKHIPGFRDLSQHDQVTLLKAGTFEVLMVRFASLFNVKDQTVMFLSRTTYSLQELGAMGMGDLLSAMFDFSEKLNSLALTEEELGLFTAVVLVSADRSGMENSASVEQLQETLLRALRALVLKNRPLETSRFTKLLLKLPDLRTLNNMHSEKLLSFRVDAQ
NR2E3 ag-1: inhibitors of NR2E3-RetCOR corepressor binding, primary screen, NR2E3 agonist project, biochemical, TR-FRET, GST-NR2E3, biotin-RetCOR. AID 2300, 2010. actives 0.12% (n = 320,000). 1536-well. inhibition of corepressor binding, % at 4.78 µM;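 active means percent inhibition above the cutoff of mean plus 3 SD of all tested compounds, set per screening campaign, cut at about 20% in these data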;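 further: 0% = DMSO wells and 100% = biotin wells as full block of FRET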
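Test system – NR2E3–RetCOR corepressor complex · Quantity – NR2E3 fusion 1.35 nM · Buffer or medium – Tris pH 7.5 · Incubation – Compound–protein incubation for 5 h at 4 °C · Technique – TR-FRET, Eu(K)-anti-GST donor, streptavidin-D2 acceptor, ex 340, em 617/671 nm · Evaluation – percent inhibition of 671/617 nm emission ratio versus biotin and DMSO controls · Plate – 1536-well format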
NR2E3 ag-2: NR2E3 agonists in two-hybrid cells, primary screen, cell-based, luminescence, CHO-S, Gal4-NCOR/VP16-NR2E3; actives 0.35% (n = 360,000); luciferase; AID 602229, 2012; Photoreceptor-specific nuclear receptor (Homo sapiens), Q9Y5X4; inhibition of corepressor binding, % at 3.98 µM;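 active means inhibition above the mean of all tested compounds plus 3 SD, cut at about 70% in these data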;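 further: 0% = DMSO with NR2E3 transfected cells and 100% = cells lacking NR2E3 construct; higher means lower luciferase signal from less NR2E3 corepressor binding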
Rev-erbA confirm: modulators of Rev-erb alpha DNA binding, confirmation, biochemical, FITC-DNA, fluorescence polarization, single point; shares compounds with Rev-erbA mod; 90 min; activation, % at 25 µM; actives 61% (n = 3,000);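 active means activation at or above a set limit, or at least 3 SD above the negative control mean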;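 further: 0% = 35 nM protein with DMSO and 100% = 750 nM protein high control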
RORg counter: modulation of RORgamma DNA binding, dose response, counter-screen for Rev-erb alpha modulator project, biochemical, fluorescence polarization, FITC-DNA; shares compounds with Rev-erbA mod; purified RORgamma protein-FITC-DNA binding; IC50, µM; AID 1259320, 2017; actives 8% (n = 910);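 active means Compounds whose fitted half-maximal concentration for disrupting protein-DNA binding is below 10 micromolar; the record names Rev-erb in its text, so the target is in doubt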
Starred values were filed as active, the others as inactive; i = inactive; . = no result given. Sampled rows, rich in hits. Any-hit rate of the full collection: about 1.6%.

SMILES	PG9 binder	VLA-4 inh	Rev-erbA mod	NR2E3 ag-1	NR2E3 ag-2	Rev-erbA confirm	others
CS(=O)(=O)c1ccc2nc(NC(=O)c3cc([N+](=O)[O-])cc([N+](=O)[O-])c3)sc2c1	-0.5	1.1	5.5	1.1	6.4	.
COc1cc(C(=O)Nc2nc3ccc(S(C)(=O)=O)cc3s2)cc(OC)c1C	2.7	5.5	21.0*	4.3	-31.7	9.7
C/C(=N/NC(=O)c1ccoc1C)c1cccs1	.	.	-0.1	.	.	.
CCc1cc2cc3c(cc2nc1SCC(=O)Nc1c[nH]c(=O)[nH]c1=O)OCO3	0.8	2.3	186.8*	5.5	-6.1	171.6*	RORg counter=>40
Cc1ccc(S(=O)(=O)c2nnn3c2nc(Nc2cccc(C)c2)c2ccccc23)cc1	-0.1	-8.2	28.5*	-2.9	1.1	14.1
CN1c2ccccc2SC2C(c3ccccc3)=NOC21 (stereo not drawn)	-1.4	.	-1.3	.	-10.3	.
Cc1cccc(C)c1NC(=O)CCn1cnc2ccccc2c1=O	-0.9	10.0	2.8	-0.9	-15.3	.
C=CCN1C(=O)/C(=C2/Sc3ccc(OC)cc3N2C)SC1=NCc1ccccc1	-1.5	10.3	55.2*	3.7	-2.6	47.1*	RORg counter=>40
Cc1cc(C(=O)N2CCN(Cc3ccc4c(c3)OCO4)CC2)on1	-0.5	22.3	-4.9	3.9	0.0	.
NS(=O)(=O)c1ccc2nc(NC(=O)Nc3ccccc3F)sc2c1	1.9	-1.0	-5.7	3.8	-92.1	.
COc1ccc(-n2nc(C(=O)NCC(=O)NCc3ccc(F)cc3)c3ccccc3c2=O)c(OC)c1	0.0	.	26.7*	.	-43.1	2.1
Cc1nc(C)c(-c2ccc(SCC(=O)Nc3cccc(Cl)c3C)nn2)s1	-1.9	-2.3	16.5*	14.1	-4.5	-3.8
COc1cc(OC)cc(C(=O)Nc2ncc3c(n2)CC(C)CC3=O)c1 (stereo not drawn)	-2.2	5.0	2.5	-0.4	11.5	.
CC/C(=N/NC(=O)c1ccc(Br)cc1)c1ccc(OCCN2CCOCC2)cc1	-0.7	6.0	0.2	-2.1	-14.1	.
COc1cc(NC(=O)Cc2nn(C)c(=O)c3ccccc23)cc(OC)c1	-0.3	15.7	-6.3	0.6	14.3	.
COc1ccc(-n2nc(C(=O)NCC(=O)Nc3ccccn3)c3ccccc3c2=O)cc1	1.1	13.4	42.2*	-4.1	-13.9	18.5*
COC(=O)C[C@H]1CC[C@H]2[C@H](COc3ccc(NS(=O)(=O)c4ccccc4C)cc3C(=O)N2C)O1	.	.	-1.7	.	.	.
CSc1nnc2c3ccccc3n(CCc3ccccc3)c2n1	3.4	30.8	12.6	2.4	-11.6	.
COc1ccc(Cn2c(-c3ccc(C)cc3)nc3c(c(=O)c4ccccc4n3C)c2=O)cc1	1.4	32.8	26.6*	2.8	-6.4	14.1
Cc1cc(N2CCOCC2)n2nc(C)c(-c3ccc(Cl)cc3)c2n1	1.3	7.5	25.6*	3.9	-39.7	-1.1
CCOC(=O)Cc1csc(/N=C/c2c(O)n(-c3ccc(C)c(C)c3)c(=O)c3ccccc23)n1	-0.9	-17.4	22.6*	-2.6	-13.0	5.4
NS(=O)(=O)c1cccc(NC(=O)c2cccc(N3C(=O)c4ccccc4C3=O)c2)c1	-0.5	12.2	0.7	.	-4.6	.
O=[N+]([O-])c1ccc(Sc2nnnn2-c2ccccc2)nc1	-2.3	.	-1.5	.	.	.
O=S(=O)(c1ccc(Br)cc1)N1CCN(c2cc(-c3ccccc3)nc3ncnn23)CC1	.	10.6	30.1*	-5.7	-18.8	26.1*

Screening data as filed in PubChem.
